According to article PMC3253719 (Anesthesia and Analgesia, 2010):
Where two headings read alike, the source gives them in different places.

How the values were obtained:
rat CB2 receptor [1] = target: T1, rat CB2 receptor (Rattus norvegicus, UniProt Q9QZN9); assay: cAMP activation assay, rat CB2; assay type: cell-based
T1 sequence (Q9QZN9 1-360): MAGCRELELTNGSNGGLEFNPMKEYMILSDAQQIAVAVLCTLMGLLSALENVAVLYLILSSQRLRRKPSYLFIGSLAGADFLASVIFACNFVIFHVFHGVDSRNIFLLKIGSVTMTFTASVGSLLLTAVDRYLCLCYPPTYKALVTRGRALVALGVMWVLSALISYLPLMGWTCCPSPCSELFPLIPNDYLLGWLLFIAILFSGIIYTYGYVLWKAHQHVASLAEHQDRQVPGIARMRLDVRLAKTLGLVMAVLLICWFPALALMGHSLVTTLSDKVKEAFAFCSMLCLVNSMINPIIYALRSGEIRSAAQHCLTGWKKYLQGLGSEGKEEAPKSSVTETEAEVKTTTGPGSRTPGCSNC

rat CB2 receptor [2] = target: T1, rat CB2 receptor; assay: GTPγ[35S] functional assay, rat CB2; assay type: biochemical
[3] = test system: rats with spinal nerve ligation; assay: Tactile allodynia, lumbar 5-6 spinal nerve ligation neuropathic pain model; assay type: in vivo, rat; settings: for Effect on tactile allodynia: several doses
How it was run: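 Male Sprague-Dawley rats (120–150 g). Under isoflurane in 100% O2, the left L6 transverse process was removed and the left L5 and L6 spinal nerves were tightly ligated with 6-0 silk. Neuropathy was confirmed by daily von Frey paw-withdrawal thresholds after ≥30 min acclimation on wire mesh. Compounds were given IP; AM630 (5 mg/kg IP) was given 15 min before the test compound. n = 6–12 per group.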

central nervous system = settings: IP; cited from earlier work
naïve rats [4] = assay: Open-field chamber testing; assay type: in vivo, rat; settings: 1 mg/kg IP
rat CB2 receptors [5] = settings: cited from earlier work
human CB2 receptors = settings: cited from earlier work
rat CB1 receptor [6] = target: T2, rat CB1 receptor (Rattus norvegicus, UniProt P20272); assay: GTPγ[35S] functional assay, rat CB1; assay type: biochemical
rat CB1 receptor [7] = target: T2, rat CB1 receptor; assay: cAMP activation assay, rat CB1; assay type: cell-based
human CB1 receptor [8] = target: T3, human CB1 receptor (Homo sapiens, UniProt P21554); assay: GTPγ[35S] functional assay, human CB1; assay type: biochemical
rat CB2 receptor [9] = target: T1, rat CB2 receptor; assay: Radioligand competitive binding assay, rat CB2
rat CB2 receptors [10] = assay: Erk1/2; assay type: cell-based
[11] = test system: paclitaxel-treated CB2^+/+ mice; assay: Tactile allodynia, paclitaxel-induced neuropathic pain model in CB2^+/+ mice; assay type: in vivo, mouse; settings: 10 mg/kg IP
How it was run: (§1)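 Male CB2+/+ or CB2−/− mice (20–25 g), bred and genotyped in-house, were used in a paclitaxel-induced neuropathy model. Once allodynia was established, the test compound was given at 10 mg/kg IP. Tactile paw-withdrawal thresholds were measured with von Frey filaments after ≥30 min acclimation on a wire-mesh floor; n = 5 per group.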

human CB1 receptor [12] = target: T3, human CB1 receptor; assay: Radioligand competitive binding assay, human CB1; settings: Mean Ki Human CB1, [3H]CP 55,940 was used (footnote b)
naïve rats [13] = settings: 15 mg/kg IP; historical data ref 24; cited from earlier work
human CB2 receptor [14] = target: T4, human CB2 receptor (Homo sapiens, UniProt P34972); assay: GTPγ[35S] functional assay, human CB2; assay type: biochemical
human CB2 receptor [15] = target: T4, human CB2 receptor; assay: Radioligand competitive binding assay, human CB2
rat CB1 receptor [16] = target: T2, rat CB1 receptor; assay: Radioligand competitive binding assay, rat CB1
[17] = test system: paclitaxel-treated CB2^−/− mice; assay: Tactile allodynia, paclitaxel-induced neuropathic pain model in CB2^−/− mice; assay type: in vivo, mouse; settings: 10 mg/kg IP
How it was run: as §1

paclitaxel-treated rats = assay: Tactile allodynia, paclitaxel-induced neuropathic pain model in rats; assay type: in vivo, rat; settings: IP
How it was run: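 Male Sprague-Dawley rats (120–150 g) received paclitaxel 1.0 mg/kg IP daily for 4 days (cumulative 4 mg/kg) in 10% Cremophor EL in saline, 1 mL/kg. Baseline was taken on day 0, then daily von Frey hind-paw thresholds (≥30 min acclimation on wire mesh) until neuropathy was confirmed. The test compound was given IP, compared with vehicle-treated rats; n = 5 per group. Values were expressed as %MPE and AUC.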

human CB2 receptor [18] = target: T4, human CB2 receptor; settings: cited from earlier work
mouse CB2 receptors = settings: cited from earlier work
human CB2 receptor [19] = target: T4, human CB2 receptor; settings: cited from earlier work; remark: listed apart in the source
[20] = test system: rodents with spinal nerve ligation; settings: cited from earlier work
human CB2 receptor [21] = target: T4, human CB2 receptor; settings: cited from earlier work; remark: listed apart in the source
human CB2 receptor [22] = target: T4, human CB2 receptor; settings: cited from earlier work; remark: listed apart in the source
rat CB2 receptors [23] = settings: cited from earlier work; remark: listed apart in the source

T2 sequence (P20272 whole entry): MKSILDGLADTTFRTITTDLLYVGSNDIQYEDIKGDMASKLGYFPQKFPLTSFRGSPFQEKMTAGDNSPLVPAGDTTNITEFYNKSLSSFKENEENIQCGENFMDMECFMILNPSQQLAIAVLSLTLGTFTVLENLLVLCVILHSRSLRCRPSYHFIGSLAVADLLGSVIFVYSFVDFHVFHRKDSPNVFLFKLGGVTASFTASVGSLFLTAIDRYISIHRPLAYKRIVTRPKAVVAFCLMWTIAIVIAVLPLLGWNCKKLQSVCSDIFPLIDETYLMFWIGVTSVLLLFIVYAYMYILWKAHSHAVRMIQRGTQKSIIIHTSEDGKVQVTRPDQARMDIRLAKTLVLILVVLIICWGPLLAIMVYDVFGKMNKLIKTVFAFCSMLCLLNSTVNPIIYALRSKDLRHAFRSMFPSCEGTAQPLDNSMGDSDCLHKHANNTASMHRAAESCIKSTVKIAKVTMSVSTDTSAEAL
T3 sequence (P21554 whole entry): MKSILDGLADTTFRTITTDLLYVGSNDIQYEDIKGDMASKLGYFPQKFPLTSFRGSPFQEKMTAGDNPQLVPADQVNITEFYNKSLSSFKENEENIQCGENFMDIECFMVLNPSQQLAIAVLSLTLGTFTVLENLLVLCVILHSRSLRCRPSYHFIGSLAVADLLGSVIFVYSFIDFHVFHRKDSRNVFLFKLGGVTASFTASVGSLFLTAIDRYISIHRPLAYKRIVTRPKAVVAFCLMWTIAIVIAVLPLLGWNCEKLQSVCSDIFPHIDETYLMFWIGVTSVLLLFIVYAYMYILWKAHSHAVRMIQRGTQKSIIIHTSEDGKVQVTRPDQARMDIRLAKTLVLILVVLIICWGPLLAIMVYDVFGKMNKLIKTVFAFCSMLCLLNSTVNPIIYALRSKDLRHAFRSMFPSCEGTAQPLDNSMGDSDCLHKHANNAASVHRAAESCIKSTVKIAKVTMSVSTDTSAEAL
T4 sequence (P34972 whole entry): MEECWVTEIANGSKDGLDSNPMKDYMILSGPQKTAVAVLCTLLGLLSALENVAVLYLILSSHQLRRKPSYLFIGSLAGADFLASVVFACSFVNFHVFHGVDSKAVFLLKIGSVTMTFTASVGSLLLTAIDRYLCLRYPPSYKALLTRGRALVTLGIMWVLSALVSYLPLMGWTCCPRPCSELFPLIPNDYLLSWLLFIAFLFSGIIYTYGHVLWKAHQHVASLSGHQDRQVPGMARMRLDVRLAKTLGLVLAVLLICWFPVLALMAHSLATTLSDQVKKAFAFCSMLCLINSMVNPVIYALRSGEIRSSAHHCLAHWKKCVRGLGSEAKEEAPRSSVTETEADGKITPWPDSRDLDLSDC

## CCCCCCC(C)(C)c1ccc([C@@H]2C[C@H](O)CC[C@H]2CCCO)c(O)c1 [CP 55,940, reference compound]
Rat CB2 receptor [1]
  Functional behaviour in cAMP activation assay, rat CB2: strong agonist activity
Rat CB2 receptor [1]; forskolin 10 µM, NA = not active at 1 µM
  cAMP activation assays Rat CB2 Emax: 100%
Rat CB2 receptor [2]
  Functional behaviour in GTPγ[35S] assay, rat CB2: agonist activity
Rat CB2 receptor [2]; read-out: GTPγ[35S] functional assays Rat CB2 EC50, agonism
  EC50: 2.3 ± 1.8 nM
Rat CB2 receptor [2]; relative to efficacy of CP 55,940
  GTPγ[35S] functional assays Rat CB2 Emax: 112%

## Cc1c(C(=O)c2cccc3ccccc23)c2cccc3c2n1[C@H](CN1CCOCC1)CO3 [WIN 55,212-2, reference compound]
[3]; 3 mg/kg IP
  Adverse effects: immobility and increased sensitivity to noise and handling
[3]; IP
  Effect on tactile allodynia: attenuated tactile allodynia in a dose-related manner
[3]; IP, at 15 minutes, 95% CI = 0.5–0.9 mg/kg
  ED50 tactile allodynia: 0.7 mg/kg
Central nervous system
  Doses with adverse effects in the central nervous system: > 1 mg/kg
naïve rats [4]
  Effect on exploratory behavior (distance traveled, ambulatory time, vertical movements, zone entries): significantly decreased exploratory behavior

## COc1ccc2c(c1)c(CCN1CCOCC1)c(C)n2C(=O)c1cccc(Cl)c1Cl [L768242]
Rat CB2 receptors [5]
  Functional character at rat CB2: protean agonists
Human CB2 receptors
  Functional character at human CB2: protean agonists

## CCCCCCN1C(=O)/C(=N\NC(=O)c2ccccc2)c2ccccc21 [MDA19, N′-[(3Z)-1-(1-hexyl)-2-oxo-1,2-dihydro-3H-indol-3-ylidene]benzohydrazide]
Rat CB1 receptor [6]
  EC50: 427 ± 35 nM
  Functional behaviour in GTPγ[35S] assay, rat CB1: agonist
Rat CB1 receptor [6]; read-out: GTPγ[35S] functional assays Rat CB1 Emax
  Emax: 54%
[3]; 15 mg/kg IP
  Antiallodynic effects compared with 1 mg/kg WIN 55,212-2 IP: not significantly different
[3]; 15 mg/kg versus 5 mg/kg or vehicle
  Antiallodynic effect, area under the curve: significantly (P < 0.01) greater antiallodynic effect
[3]; IP
  Effect on tactile allodynia: attenuated tactile allodynia in a dose-related manner
[3]; MDA19 10 mg/kg IP, AM630 5 mg/kg IP 15 minutes before, P < 0.05
  Antiallodynic effect after pretreatment with AM630: significantly reversed
[3]; after a 15 mg/kg dose IP
  Efficacy in attenuating tactile allodynia: 70% ± 10%
Rat CB1 receptor [7]
  EC50: 814 ± 83 nM
  Functional behaviour in cAMP activation assay, rat CB1: agonist
Rat CB1 receptor [7]; read-out: cAMP activation assays Rat CB1 Emax
  Emax: 89%
Human CB1 receptor [8]
  EC50: 922 ± 56 nM
  Functional behaviour in GTPγ[35S] assay, human CB1: agonist
Human CB1 receptor [8]; read-out: GTPγ[35S] functional assays Human CB1 Emax
  Emax: 64.5%
Rat CB2 receptor [9]
  Ki: 16.3 ± 2.1 nM
Rat CB2 receptor [9]; from Ki values
  Affinity ratio rat CB2 over rat CB1: ~70 fold
Rat CB2 receptors [10]; 200 ng/mL PTX 16 hours before 10 µM MDA19
  Activation of Erk1/2 after PTX: blocked
Rat CB2 receptors [10]; 10 µM, 30 minutes, CHO-rCB2 cells
  Functional behaviour in Erk1/2 activation (phosphorylation of Erk1/2): behaved as an agonist and induced phosphorylation of Erk1/2
Rat CB2 receptors [10]; 20 µM AM630 30 minutes before 10 µM MDA19
  Activation of Erk1/2 after AM630: blocked
Rat CB2 receptor [1]
  Functional behaviour in cAMP activation assay, rat CB2: no activity
[11]
  Effect on mechanical allodynia: suppressed mechanical allodynia
  Time of peak effect for reversing mechanical allodynia: 30 min
Human CB1 receptor [12]
  Ki: 150 nM
naïve rats [13]
  Effect on exploratory behavior (distance traveled, ambulatory time, vertical movements, zone entries): had no effect on exploratory behavior
Human CB2 receptor [14]
  EC50: 83 ± 19 nM
  Functional behaviour in GTPγ[35S] assay, human CB2: agonist
Human CB2 receptor [14]; read-out: GTPγ[35S] functional assays Human CB2 Emax
  Emax: 65.4%
Human CB2 receptor [15]
  Ki: 43.3 ± 10.3 nM
Rat CB1 receptor [16]
  Ki: 1130 ± 574 nM
[17]
  Effect on mechanical allodynia: had no effect
Rat CB2 receptor [2]
  EC50: 19.7 ± 14 nM
  Functional behaviour in GTPγ[35S] assay, rat CB2: inverse agonist
Rat CB2 receptor [2]; read-out: GTPγ[35S] functional assays Rat CB2 Emax
  Emax: -42%
paclitaxel-treated rats; versus vehicle-treated rats
  Effect on mechanical allodynia: suppressed mechanical allodynia
paclitaxel-treated rats; n = 5 per group
  %MPE paw withdrawal threshold AUC versus vehicle: significantly different (P < 0.05)

## O=C(CCCN1CCC(O)(c2ccc(Cl)cc2)CC1)c1ccc(F)cc1 [haloperidol]
naïve rats [4]
  Effect on exploratory behavior (distance traveled, ambulatory time, vertical movements, zone entries): significantly decreased exploratory behavior

## CN1CCCCC1Cn1cc(C(=O)c2cc([N+](=O)[O-])ccc2I)c2ccccc21 (centres unmarked) [AM1241, (2-iodo-5-nitrophenyl)-[1-(1-methylpiperidin-2-ylmethyl)-1H-indol-3-yl]methanone]
Human CB2 receptor [18]
  Functional behaviour in cAMP inhibition assays, human CB2: agonist
Mouse CB2 receptors
  Functional behaviour in cAMP inhibition assays, mouse CB2: inverse agonist
Human CB2 receptor [19]
  Functional behaviour in cyclase assays: neutral antagonist
Human CB2 receptor [19]; lower forskolin concentrations
  Functional behaviour in cyclase assays at lower forskolin concentrations: agonist
[20]
  Effect on tactile allodynia: attenuated tactile allodynia in a dose-related manner
Human CB2 receptor [21]
  Functional behaviour in fluorometric image plate reader functional assays: apparent antagonist
Human CB2 receptor [22]
  Functional behaviour in Erk activation assays: apparent agonist
Rat CB2 receptors [23]
  Functional behaviour in cAMP inhibition assays, rat CB2: inverse agonist

## CN1CCCCC1Cn1cc(C(=O)c2cc([N+](=O)[O-])ccc2I)c2ccccc21 (single isomer, unassigned; (+)) [(+)AM1241]
Rat CB2 receptors [5]
  Functional character at rat CB2: protean agonists
Human CB2 receptors
  Functional character at human CB2: protean agonists

## COc1ccc(C(=O)c2c(C)n(CCN3CCOCC3)c3cc(I)ccc23)cc1 [AM630, reference compound]
[3]; 5 mg/kg IP
  Effect on paw withdrawal threshold, given alone: had no effect
